# Assay results of several laboratories.
# Compare with care: the assays were run in different laboratories.
# CDK7: Cyclin-dependent kinase 7 (CDK7, Homo sapiens, UniProt P50613)
Compound,target,effect on,action,technique,concentration,quantity,value
CCCCC(=O)Nc1ccc(-c2ccc3ncn(CCC)c(=O)c3c2)cn1,CDK7,binding,,competition with immobilised ligand,0.5 µM,remaining binding,83%
CN1CCN(C(=O)c2ccc(NC(=O)Nc3ccc(N(C)c4ccnc(Nc5ccc(CS(C)(=O)=O)cc5)n4)cc3)cc2)CC1,CDK7,binding,,competition with immobilised ligand,1 µM,remaining binding,61%
C1=C/COCc2cc(ccc2OCCN2CCCC2)Nc2nccc(n2)-c2cccc(c2)COC/1,CDK7,binding,,,0.1 µM,remaining binding,21%
C[C@]1(O)CCCN(c2nc(Nc3ccc(S(=O)(=O)N[C@H]4CC[C@H](CN5CCN(c6ccc(C7CCC(=O)NC7=O)cc6F)CC5)CC4)cc3Cl)ncc2C(F)(F)F)C1 (some centres unmarked),CDK7,binding,,competition with immobilised ligand,1 µM,remaining binding,100%
Cc1ccc(NC(=O)c2ccnc(C(F)(F)F)c2)cc1-c1cc(OCCO)nc(N2CCOCC2)c1,CDK7,binding,,competition with immobilised ligand,1 µM,remaining binding,98%
COc1ccc2oc(-c3ccc4nc(N)oc4c3)c/c(=N\c3ccccc3NC(=O)CCN)c2c1,CDK7,binding,,,1 µM,remaining binding,97%
CC(C)S(=O)(=O)c1ccc2nccc(Nc3ccc4sc(C5CCCC5)nc4c3)c2c1,"Cyclin-dependent kinase 7, with cyclin H (CDK7, Homo sapiens, UniProt P50613)",enzyme activity,inhibitor,,1 µM,activity vs control,106%
C=CC(=O)N1CCC([C@@H]2CCNc3c(C(N)=O)c(-c4ccc(Oc5ccccc5)cc4)nn32)CC1,CDK7,enzyme activity,inhibitor,,1 µM,inhibition,21%
N#Cc1ccc(NC(=O)Nc2ccccc2)cc1,CDK7,cell-free assay,,competition with immobilised ligand,25 µM,remaining binding,94%
C=CC(=O)N1CCC[C@@H](n2nc(-c3ccc(Oc4ccccc4)cc3)c3c(N)ncnc32)C1,CDK7,enzyme activity,inhibitor,,1 µM,inhibition,28%
CNS(=O)(=O)c1ccc(Nc2ncc(C(F)(F)F)c(N3CCC[C@](C)(O)C3)n2)c(C)c1,CDK7,binding,,competition with immobilised ligand,1 µM,remaining binding,83%
